MC4R ag barr – activates human MC4R beta-arrestin recruitment; U2OS MC4R beta-arrestin complementation, luminescence; percent of melanotan II response, DMSO zero; P32245; actives 0.98% (n = 360,000); activation, % at 8.9 µM;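 active = activation above a per-plate cutoff, the mean activation of sample wells on that plate plus 3 SD, cut at about 8% in these data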
CSC inhib – cancer stem cell inhibition. AID 2717. inhibition, % at 7.5 µM. cancer stem cell-like cells viability, luminescence. actives 1.1% (n = 300,000); in the data active = inhibition above about 75%; tested in HMLE shEcad cells
ANO1 block – blocks the mouse calcium-activated chloride channel TMEM16A. Q8BHY3. AID 588511. normalized B-score (activity score, 25-100; higher = stronger inhibition) at 10 µM. HEK293 TMEM16A/YFP iodide influx fluorescence, ionomycin. actives 1.2% (n = 310,000);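 active = ratio plate-corrected score three or more library SD toward inhibition, starting fluorescence score within five deviations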;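 note: score derived from kinetic fluorescence span divided by baseline fluorescence per well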
MC4R antagonist – blocks human MC4R cAMP signaling. P32245. MC4R-expressing cells, MTII-stimulated cAMP, LANCE TR-FRET. inhibition, % at 6.5 µM. actives 0.48% (n = 360,000). AID 540295;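 active = inhibition above its plate's cutoff, the mean of tested wells on that plate plus 3 SD, cut at about 29% in these data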
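Assay system: human MC4R-expressing U2OS cells; reagent: Melanotan II stimulation of cells; dosing: 6.5 µM single dose; timing: compound 30 min, challenge 1 h, detection 1 h; signal: TR-FRET cAMP assay; replicates: one well per compound, no replicates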
Beta cell apopt – blocks beta cell apoptosis; INS-1E cytokine-induced death, ATP luminescence, 48 h; percent of positive-control rescue, neutral wells zero; protection from apoptosis, % (concentration not given with the values); actives 0.8% (n = 300,000); AID 435005;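 active = Every replicate reaches about 75%, or at least half do and their mean reaches it too, limit read from the data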;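 note: higher means more ATP so stronger rescue from cytokine killing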
TMEM16A act – activators or potentiators of mouse TMEM16A chloride channel; Q8BHY3; HEK293 TMEM16A/YFP-H148Q/I152L, iodide quench fluorescence; active compounds read low; B-score at 10 µM; actives 0.3% (n = 340,000); AID 623877;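 active = fluorescence-ratio B-score plate-corrected deviation score at least 3 library SD below zero, with starting fluorescence score within 5 deviations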;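 note: channel opened by trigger with iodide after compound preincubation; score built on the fluorescence ratio of max minus min over baseline; more negative score means more quench and so TMEM16A activation or potentiation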
U2OS cAMP counter – counter-screen for MC4R antagonists: nonselective cAMP signaling inhibitors | shares compounds with MC4R antagonist | parental U2OS, forskolin cAMP, LANCE TR-FRET | actives 26% (n = 1,600) | inhibition, % at 6.5 µM;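 active = mean inhibition over triplicates above the low-control well mean plus 3 SD, set per campaign, cut at about 13% in these data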;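 note: signal is single emission at 671 nm which falls as cellular cAMP rises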
MC4R antag conf – human MC4R cAMP antagonism confirmation; shares compounds with MC4R antagonist; actives 27% (n = 1,600); AID 602195; MC4R-expressing cells, MTII-stimulated cAMP, TR-FRET; inhibition, % at 6.5 µM; in the data active = inhibition above about 29%
MC4R barr conf – human MC4R beta-arrestin agonism confirmation; U2OS MC4R beta-arrestin recruitment, luminescence; scaled DMSO 0%, Melanotan II 100%; shares compounds with MC4R ag barr; actives 31% (n = 2,400); activation, % at 8.9 µM;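 active = mean activation across replicates above the hit cutoff set in the earlier primary screen, cut at about 8% in these data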
MOR-DOR barr ag – activates mu-delta opioid heterodimer, MC4R agonist counter-screen; actives 5.8% (n = 2,400); activation, % at 9.2 µM; U2OS PathHunter beta-arrestin, beta-gal luminescence; percent of deltorphin B response, DMSO zero; AID 602194; shares compounds with MC4R ag barr;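 active = mean activation across replicates exceeds the hit threshold derived in the earlier primary screen, cut at about 18% in these data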
Target sequence (P35372 whole entry, looked up): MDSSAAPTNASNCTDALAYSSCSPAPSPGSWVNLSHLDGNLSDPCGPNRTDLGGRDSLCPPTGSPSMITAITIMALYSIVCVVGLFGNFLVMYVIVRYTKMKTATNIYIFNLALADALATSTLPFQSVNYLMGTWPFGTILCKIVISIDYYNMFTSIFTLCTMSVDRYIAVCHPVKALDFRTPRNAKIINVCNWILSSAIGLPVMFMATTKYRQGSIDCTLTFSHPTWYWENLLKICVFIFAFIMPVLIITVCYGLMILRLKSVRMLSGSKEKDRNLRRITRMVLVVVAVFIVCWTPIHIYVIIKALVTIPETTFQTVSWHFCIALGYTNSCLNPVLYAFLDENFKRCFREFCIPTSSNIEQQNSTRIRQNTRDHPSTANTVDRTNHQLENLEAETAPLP
Target sequence (P41143 whole entry, looked up): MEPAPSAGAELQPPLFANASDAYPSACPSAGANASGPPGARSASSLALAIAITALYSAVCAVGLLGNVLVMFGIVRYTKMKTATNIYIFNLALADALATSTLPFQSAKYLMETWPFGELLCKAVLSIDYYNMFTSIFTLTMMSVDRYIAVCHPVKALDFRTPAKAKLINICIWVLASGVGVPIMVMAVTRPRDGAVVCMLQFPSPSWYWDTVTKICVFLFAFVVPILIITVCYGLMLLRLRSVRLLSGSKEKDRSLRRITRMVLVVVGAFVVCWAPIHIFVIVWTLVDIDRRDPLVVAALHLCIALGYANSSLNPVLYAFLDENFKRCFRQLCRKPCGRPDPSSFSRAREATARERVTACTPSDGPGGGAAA
TMEM16A reconf – reconfirmed blocker of mouse TMEM16A calcium-activated chloride channel; shares compounds with ANO1 block; HEK293 TMEM16A/YFP-H148Q, iodide quench fluorescence; ionomycin added to raise cell calcium; inhibition, % at 10 µM; actives 39% (n = 2,300); AID 652189;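 active = mean duplicate percent inhibition, scaled so buffer wells are 0 and the reference blocker 100, over three buffer SD above buffer mean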
TMEM16A Ca cntr – alters calcium mobilization in TMEM16A HEK293 cells, counter-screen. shares compounds with ANO1 block. TMEM16A/YFP HEK293, Fluo4 calcium mobilization. calcium response (% of ionomycin), % at 10 µM. actives 2% (n = 2,300). AID 652231;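 active = duplicate-averaged calcium signal over 20% of the ionomycin maximum, relative to buffer baseline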;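 note: each well's signal is peak minus trough fluorescence divided by its pre-addition baseline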
YFP-HEK293 quench – counter-screen for TMEM16A inhibitors: effect in parental YFP-HEK293 cells | YFP ratio F(max-min)/F0 at 10 µM | 2,300 tested, under 10 active | AID 652233 | shares compounds with ANO1 block | iodide YFP quench, ionomycin;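 active = yellow fluorescent protein signal ratio exceeding the buffer control mean by over 5 SD of those controls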;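 note: ratio is mean of duplicate wells from kinetic YFP trace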
ClC-1 rat inh – selectivity of TMEM16A inhibitors: inhibition of rat ClC-1 chloride channel | CHO ClC-1-YFP, iodide influx fluorescence quench; iodide control reads 0, buffer control 100 | 2,300 tested, under 10 active | shares compounds with ANO1 block | ratio percent, % at 10 µM;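 active = duplicate-mean ratio percent above the mean of iodide-only control wells, which defines zero, plus 5 of their SD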;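 note: higher percent means stronger block of ClC-1 iodide influx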
Large screens that a line does not name were inactive (follow-up assays come after a bar, where shown). An excerpt weighted towards active compounds, which were near 3.8% of everything screened.

CCC(=O)NC(=S)Nc1ccc(-c2nc3ccc(C)cc3s2)cc1	none
CCOC(=O)CCCN1CC(O)=C(c2nc(-c3ccc(Cl)cc3)cs2)C1=N	MC4R ag barr 23 | MC4R barr conf inactive | MOR-DOR barr ag inactive
Cc1ccc2sc(N(CCCN(C)C)C(=O)c3ccc(Br)s3)nc2c1C	MC4R ag barr 22 | MC4R barr conf 19 | MOR-DOR barr ag inactive
COc1ccc(-c2c3c(nc4sc5c(Cl)nc(C)nc5c24)CCC3)cc1	ANO1 block 100, MC4R antagonist 41 | U2OS cAMP counter 41 | MC4R antag conf 64 | TMEM16A reconf inactive | TMEM16A Ca cntr inactive | YFP-HEK293 quench inactive | ClC-1 rat inh inactive
O=C1c2cccc3cccc(c23)C(=O)N1Cc1ccccn1	none (no result: CSC inhib, ANO1 block, Beta cell apopt, TMEM16A act)
COc1ccc(C(C)=O)cc1COC(=O)c1ccc(OCc2c(C)noc2C)cc1	MC4R ag barr 16 | MC4R barr conf 9.2 | MOR-DOR barr ag inactive
COc1ccc(C2CC(c3ccc(Cl)cc3Cl)n3nc(N)nc3N2)cc1 (stereo unspecified)	MC4R ag barr 15 | MC4R barr conf 13 | MOR-DOR barr ag inactive
Cc1nc2c(-c3ccc(F)cc3)c(C)nn2c(C)c1CCC(=O)Nc1ccccc1F	MC4R ag barr 13 | MC4R barr conf inactive | MOR-DOR barr ag inactive
OC(CNCCc1ccc(C(F)(F)F)cc1)COC(c1ccccc1)c1ccccc1 (stereo unspecified)	MC4R ag barr 36, CSC inhib 107 | MC4R barr conf 22 | MOR-DOR barr ag inactive
CSC[C@H]1CN(c2ccc(Br)cc2)C(=O)[C@@H]1CC(=O)Nc1ccccc1	none (no result: CSC inhib, ANO1 block, Beta cell apopt, TMEM16A act)
COc1ccc(C(=O)N/N=C/c2ccc3cccc(OCc4ccccc4)c3n2)cc1	none
O[C@@H]1CN(Cc2cccs2)[C@@H](c2ccc(Cl)cc2)C[C@H]1n1cc(C2CC2)nn1	none (no result: CSC inhib, ANO1 block, Beta cell apopt, TMEM16A act)
C[C@@H]1CN([C@H](C)CO)C(=O)CCCn2nncc2CO[C@H]1CN(C)C(=O)c1ccccc1	none (no result: CSC inhib, ANO1 block, Beta cell apopt, TMEM16A act)
COc1ccc(/C=N\NS(=O)(=O)c2ccc(Cl)cc2)cc1COc1ccccc1[N+](=O)[O-]	MC4R ag barr 18 | MC4R barr conf 10 | MOR-DOR barr ag inactive
COc1cc(OC)cc(-c2sc3ccc(OC)cc3c2C#CC(C)(C)O)c1	none (no result: ANO1 block)
NS(=O)(=O)c1ccc(CCNc2ccn3nc(-c4ccccc4)cc3n2)cc1	none (no result: CSC inhib, ANO1 block, Beta cell apopt, TMEM16A act)
COc1ccc(NC(=O)COC(=O)c2ccco2)c([N+](=O)[O-])c1	none
Cc1cccc(C(=O)OCC(=O)Nc2ccc(N3CCCCC3)cc2)c1O	none | TMEM16A reconf inactive | TMEM16A Ca cntr inactive | YFP-HEK293 quench inactive | ClC-1 rat inh inactive
CC(C)(C)C1CCc2c(sc(NC(=O)C3CC=CCC3C(=O)O)c2C#N)C1 (stereo unspecified)	ANO1 block 100, MC4R antagonist 29 | U2OS cAMP counter inactive | MC4R antag conf inactive | TMEM16A reconf 21% | TMEM16A Ca cntr inactive | YFP-HEK293 quench inactive | ClC-1 rat inh inactive
Cc1ccc(-c2csc(NC(=O)c3cccc([N+](=O)[O-])c3)n2)cc1	MC4R ag barr 17.6 (no result: CSC inhib) | MC4R barr conf 12.7 | MOR-DOR barr ag inactive
N#Cc1c(N2CCN(C(=O)c3ccco3)CC2)nc(-c2ccccc2)c2c1CCCC2	ANO1 block 100, MC4R antagonist 34 | U2OS cAMP counter inactive | MC4R antag conf 43 | TMEM16A reconf 24% | TMEM16A Ca cntr inactive | YFP-HEK293 quench inactive | ClC-1 rat inh inactive
Cc1cc(C)n(-c2nc(N(c3ccccc3)c3ccccc3)nc(-n3nc(C)cc3C)n2)n1	ANO1 block 100, MC4R antagonist 62 (no result: Beta cell apopt) | U2OS cAMP counter inactive | MC4R antag conf inactive | TMEM16A reconf 26% | TMEM16A Ca cntr inactive | YFP-HEK293 quench inactive | ClC-1 rat inh inactive
CCOC(=O)C1=C(C)N=c2s/c(=C/c3ccc(OCC(=O)O)cc3)c(=O)n2C1c1ccc(F)cc1 (stereo unspecified)	MC4R antagonist 30 | U2OS cAMP counter inactive | MC4R antag conf inactive | TMEM16A reconf inactive | TMEM16A Ca cntr 30% | YFP-HEK293 quench inactive | ClC-1 rat inh inactive
COc1cc(OC)c2c(-c3ccccc3)cc(=O)oc2c1C(CCN1CCCCC1)c1ccc(N(C)C)cc1 (stereo unspecified)	none
COc1ccc(/C=N/NC(=O)c2nc(-c3ccccc3)cc(-c3ccccc3)n2)cc1OC	MC4R ag barr 19 | MC4R barr conf inactive | MOR-DOR barr ag inactive
COc1ccc(-c2c(-c3ccsc3)oc3ccc(N4CCOCC4)cc23)cc1	none
Cc1ccc(NC(=O)CN(C)C(=O)COC(=O)C2=COCCO2)cc1	none (no result: Beta cell apopt)
CCOC(=O)CCC(NC(=O)c1ccc(Nc2nc3ccccc3nc2C(=O)OCC)cc1)C(=O)OCC (stereo unspecified)	none (no result: CSC inhib, ANO1 block, Beta cell apopt)
O=c1[nH]c(/C=C/c2ccc(Br)cc2)nc2ccccc12	none
CCCC(=O)NC(c1cccc([N+](=O)[O-])c1)c1ccc2cccnc2c1O (stereo unspecified)	none (no result: CSC inhib, ANO1 block, Beta cell apopt, TMEM16A act)
COc1ccc(-c2cc(NC=O)c3ncc(-c4cnn(C)c4)n3c2)cc1	MC4R ag barr 14 (no result: CSC inhib, ANO1 block, Beta cell apopt, TMEM16A act) | MC4R barr conf 9.6 | MOR-DOR barr ag inactive
